Reference: ChEMBL document CHEMBL3044673, “Design, synthesis and insecticidal activity of novel phenylpyrazoles containing a 2,2,2-trichloro-1-alkoxyethyl moiety” (2010)

Columns and labels:
Assay type in all cases: functional
Aphis craccivora [1] = assay: Insecticidal activity against Aphis craccivora (cowpea aphid) infested tender soybean shoots exposed to 10 mg/kg test compound solution assessed as insect mortality measured 24 hr post compound treatment; settings: Aphis craccivora, 24 h
Outline: (§1)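 Soybean tender shoots carrying 60 aphids were dipped in test solutions. Solutions were made from a 200 mg L^-1 stock in dimethylformamide, diluted with water containing TW-20. Insects were laboratory-reared, tests were held at 25±1 °C, and mortality was scored.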

Plutella xylostella [2] = assay: Insecticidal activity against Plutella xylostella (diamondback moth) grown on compound pre-treated fresh cabbage leaves assessed as insect mortality at 2.5 mg/kg measured 3 days post compound treatment by leaf-dip method
Outline: (§2)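 Leaf-dip stomach-toxicity assay on laboratory-reared diamondback moth. Test solutions came from a 200 mg L^-1 stock in dimethylformamide, diluted with water containing TW-20. Control leaves were treated with water and dimethylformamide. Tests were held at 25±1 °C, percentage mortality was scored 3 days after treatment, and each treatment was run three times.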

Plutella xylostella [3] = assay: Insecticidal activity against Plutella xylostella (diamondback moth) grown on compound pre-treated fresh cabbage leaves assessed as insect mortality at 10 mg/kg measured 3 days post compound treatment by leaf-dip method; settings: Plutella xylostella; outline: as §2
Aphis craccivora [4] = assay: Insecticidal activity against Aphis craccivora (cowpea aphid) infested tender soybean shoots exposed to 2.5 mg/kg test compound solution assessed as insect mortality measured 24 hr post compound treatment; settings: Aphis craccivora, 24 h; outline: as §1
Plutella xylostella [5] = assay: Insecticidal activity against Plutella xylostella (diamondback moth) grown on compound pre-treated fresh cabbage leaves assessed as insect mortality at 200 mg/kg measured 3 days post compound treatment by leaf-dip method; outline: as §2
Aphis craccivora [6] = assay: Insecticidal activity against Aphis craccivora (cowpea aphid) infested tender soybean shoots exposed to 100 mg/kg test compound solution assessed as insect mortality measured 24 hr post compound treatment; outline: as §1
Plutella xylostella [7] = assay: Insecticidal activity against Plutella xylostella (diamondback moth) grown on compound pre-treated fresh cabbage leaves assessed as insect mortality at 5 mg/kg measured 3 days post compound treatment by leaf-dip method; settings: Plutella xylostella; outline: as §2
Culex pipiens pallens [8] = assay: Insecticidal activity against Culex pipiens pallens (mosquito) assessed as insect mortality at 25 ug/kg measured 1 day post compound treatment; settings: 24 h
Outline: (§3)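 Fourth-instar Culex pipiens pallens larvae, 20 per test, were laboratory-reared and placed in 100 mL of test solution made by adding 1 mL of compound dilution to 99 mL of water. Tests were held at 25±1 °C, percentage mortality was scored 1 day after treatment, and each test was run three times.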

Culex pipiens pallens [9] = assay: Insecticidal activity against Culex pipiens pallens (mosquito) assessed as insect mortality at 100 ug/kg measured 1 day post compound treatment; settings: Culex pipiens, 24 h; outline: as §3
Aphis craccivora [10] = assay: Ratio of LC50 of ethiprole to LC50 of test compound against Aphis craccivora (cowpea aphid) infested tender soybean shoots exposed to test compound solution assessed as insect mortality measured 24 hr post compound treatment
Aphis craccivora [11] = assay: Insecticidal activity against Aphis craccivora (cowpea aphid) infested tender soybean shoots exposed to 25 mg/kg test compound solution assessed as insect mortality measured 24 hr post compound treatment; outline: as §1
Aphis craccivora [12] = assay: Insecticidal activity against Aphis craccivora (cowpea aphid) infested tender soybean shoots exposed to test compound solution assessed as insect mortality measured 24 hr post compound treatment; outline: as §1
Aphis craccivora [13] = assay: Insecticidal activity against Aphis craccivora (cowpea aphid) infested tender soybean shoots exposed to 50 mg/kg test compound solution assessed as insect mortality measured 24 hr post compound treatment; outline: as §1
Plutella xylostella [14] = assay: Insecticidal activity against Plutella xylostella (diamondback moth) grown on compound pre-treated fresh cabbage leaves assessed as insect mortality at 25 mg/kg measured 3 days post compound treatment by leaf-dip method; settings: Plutella xylostella; outline: as §2
Plutella xylostella [15] = assay: Insecticidal activity against Plutella xylostella (diamondback moth) grown on compound pre-treated fresh cabbage leaves assessed as insect mortality at 100 mg/kg measured 3 days post compound treatment by leaf-dip method; outline: as §2
Culex pipiens pallens [16] = assay: Insecticidal activity against Culex pipiens pallens (mosquito) assessed as insect mortality at 50 ug/kg measured 1 day post compound treatment; settings: 24 h; outline: as §3
Plutella xylostella [17] = assay: Insecticidal activity against Plutella xylostella (diamondback moth) grown on compound pre-treated fresh cabbage leaves assessed as insect mortality at 50 mg/kg measured 3 days post compound treatment by leaf-dip method; outline: as §2
Aphis craccivora [18] = assay: Insecticidal activity against Aphis craccivora (cowpea aphid) infested tender soybean shoots exposed to 200 mg/kg test compound solution assessed as insect mortality measured 24 hr post compound treatment; outline: as §1
Aphis craccivora [19] = assay: Insecticidal activity against Aphis craccivora (cowpea aphid) infested tender soybean shoots exposed to 5 mg/kg test compound solution assessed as insect mortality measured 24 hr post compound treatment; settings: Aphis craccivora, 24 h; outline: as §1
Mythimna separata = assay: Insecticidal activity against Mythimna separata (Oriental armyworm) grown on compound pre-treated corn leaves assessed as insect mortality at 200 mg/kg measured 3 days post compound treatment by leaf-dip method
Culex pipiens pallens [20] = assay: Insecticidal activity against Culex pipiens pallens (mosquito) assessed as insect mortality at 2.5 ug/kg measured 1 day post compound treatment; settings: 24 h; outline: as §3
Culex pipiens pallens [21] = assay: Insecticidal activity against Culex pipiens pallens (mosquito) assessed as insect mortality at 10 ug/kg measured 1 day post compound treatment; settings: 24 h; outline: as §3
Culex pipiens pallens [22] = assay: Insecticidal activity against Culex pipiens pallens (mosquito) assessed as insect mortality at 5 ug/kg measured 1 day post compound treatment; settings: 24 h; outline: as §3

CCCOC(Nc1c([S+]([O-])CC)c(C#N)nn1-c1c(Cl)cc(C(F)(F)F)cc1Cl)C(Cl)(Cl)Cl (stereo not drawn)
mortality at 10 mg/kg (Aphis craccivora [1]): 100% | mortality at 2.5 mg/kg (Plutella xylostella [2]): 0% | mortality at 10 mg/kg (Plutella xylostella [3]): 44% | mortality at 2.5 mg/kg (Aphis craccivora [4]): 89% | mortality at 200 mg/kg (Plutella xylostella [5]): 100% | mortality at 100 mg/kg (Aphis craccivora [6]): 100% | mortality at 5 mg/kg (Plutella xylostella [7]): 27% | mortality at 0.025 mg/kg (Culex pipiens pallens [8]): 0% | mortality at 0.1 mg/kg (Culex pipiens pallens [9]): 100% | RatioLC50 (Aphis craccivora [10]): 7.9 | mortality at 25 mg/kg (Aphis craccivora [11]): 100% | LC50 (Aphis craccivora [12]): 1.4873 mg/kg | mortality at 50 mg/kg (Aphis craccivora [13]): 100% | mortality at 25 mg/kg (Plutella xylostella [14]): 87% | mortality at 100 mg/kg (Plutella xylostella [15]): 100% | mortality at 0.05 mg/kg (Culex pipiens pallens [16]): 100% | mortality at 50 mg/kg (Plutella xylostella [17]): 100% | mortality at 200 mg/kg (Aphis craccivora [18]): 100% | mortality at 5 mg/kg (Aphis craccivora [19]): 100%

CCCOC(Nc1c([S+](C)[O-])c(C#N)nn1-c1c(Cl)cc(C(F)(F)F)cc1Cl)C(Cl)(Cl)Cl (stereo not drawn)
mortality at 10 mg/kg (Aphis craccivora [1]): 100% | mortality at 2.5 mg/kg (Plutella xylostella [2]): 0% | mortality at 10 mg/kg (Plutella xylostella [3]): 71% | mortality at 2.5 mg/kg (Aphis craccivora [4]): 0% | mortality at 200 mg/kg (Plutella xylostella [5]): 100% | mortality at 100 mg/kg (Aphis craccivora [6]): 100% | mortality at 5 mg/kg (Plutella xylostella [7]): 30% | mortality at 0.025 mg/kg (Culex pipiens pallens [8]): 50% | mortality at 200 mg/kg (Mythimna separata): 40% | mortality at 0.1 mg/kg (Culex pipiens pallens [9]): 100% | RatioLC50 (Aphis craccivora [10]): 4.3 | mortality at 25 mg/kg (Aphis craccivora [11]): 100% | LC50 (Aphis craccivora [12]): 2.7616 mg/kg | mortality at 50 mg/kg (Aphis craccivora [13]): 100% | mortality at 25 mg/kg (Plutella xylostella [14]): 100% | mortality at 100 mg/kg (Plutella xylostella [15]): 100% | mortality at 0.05 mg/kg (Culex pipiens pallens [16]): 100% | mortality at 50 mg/kg (Plutella xylostella [17]): 100% | mortality at 200 mg/kg (Aphis craccivora [18]): 100% | mortality at 5 mg/kg (Aphis craccivora [19]): 91%

COC(Nc1c([S+](C)[O-])c(C#N)nn1-c1c(Cl)cc(C(F)(F)F)cc1Cl)C(Cl)(Cl)Cl (stereo not drawn)
mortality at 10 mg/kg (Aphis craccivora [1]): 100% | mortality at 2.5 mg/kg (Plutella xylostella [2]): 34% | mortality at 10 mg/kg (Plutella xylostella [3]): 91% | mortality at 2.5 mg/kg (Aphis craccivora [4]): 0% | mortality at 200 mg/kg (Plutella xylostella [5]): 100% | mortality at 100 mg/kg (Aphis craccivora [6]): 100% | mortality at 5 mg/kg (Plutella xylostella [7]): 88% | mortality at 0.1 mg/kg (Culex pipiens pallens [9]): 100% | RatioLC50 (Aphis craccivora [10]): 4.2 | mortality at 25 mg/kg (Aphis craccivora [11]): 100% | LC50 (Aphis craccivora [12]): 2.8848 mg/kg | mortality at 50 mg/kg (Aphis craccivora [13]): 100% | mortality at 25 mg/kg (Plutella xylostella [14]): 100% | mortality at 100 mg/kg (Plutella xylostella [15]): 100% | mortality at 0.05 mg/kg (Culex pipiens pallens [16]): 50% | mortality at 50 mg/kg (Plutella xylostella [17]): 100% | mortality at 200 mg/kg (Aphis craccivora [18]): 100% | mortality at 5 mg/kg (Aphis craccivora [19]): 88%

CCSc1c(C#N)nn(-c2c(Cl)cc(C(F)(F)F)cc2Cl)c1NC(OCCCl)C(Cl)(Cl)Cl (stereo not drawn)
mortality at 10 mg/kg (Aphis craccivora [1]): 51% | mortality at 10 mg/kg (Plutella xylostella [3]): 27% | mortality at 200 mg/kg (Plutella xylostella [5]): 100% | mortality at 100 mg/kg (Aphis craccivora [6]): 100% | mortality at 5 mg/kg (Plutella xylostella [7]): 0% | mortality at 0.025 mg/kg (Culex pipiens pallens [8]): 100% | mortality at 0.0025 mg/kg (Culex pipiens pallens [20]): 60% | mortality at 0.1 mg/kg (Culex pipiens pallens [9]): 100% | mortality at 0.01 mg/kg (Culex pipiens pallens [21]): 100% | mortality at 0.005 mg/kg (Culex pipiens pallens [22]): 100% | mortality at 25 mg/kg (Aphis craccivora [11]): 100% | mortality at 50 mg/kg (Aphis craccivora [13]): 100% | mortality at 25 mg/kg (Plutella xylostella [14]): 43% | mortality at 100 mg/kg (Plutella xylostella [15]): 100% | mortality at 0.05 mg/kg (Culex pipiens pallens [16]): 100% | mortality at 50 mg/kg (Plutella xylostella [17]): 88% | mortality at 200 mg/kg (Aphis craccivora [18]): 100% | mortality at 5 mg/kg (Aphis craccivora [19]): 0%

CCSc1c(C#N)nn(-c2c(Cl)cc(C(F)(F)F)cc2Cl)c1NC(OCCF)C(Cl)(Cl)Cl (stereo not drawn)
mortality at 10 mg/kg (Aphis craccivora [1]): 11% | mortality at 10 mg/kg (Plutella xylostella [3]): 29% | mortality at 200 mg/kg (Plutella xylostella [5]): 100% | mortality at 100 mg/kg (Aphis craccivora [6]): 100% | mortality at 5 mg/kg (Plutella xylostella [7]): 0% | mortality at 0.025 mg/kg (Culex pipiens pallens [8]): 100% | mortality at 200 mg/kg (Mythimna separata): 20% | mortality at 0.1 mg/kg (Culex pipiens pallens [9]): 100% | mortality at 0.01 mg/kg (Culex pipiens pallens [21]): 100% | mortality at 0.005 mg/kg (Culex pipiens pallens [22]): 0% | mortality at 25 mg/kg (Aphis craccivora [11]): 29% | mortality at 50 mg/kg (Aphis craccivora [13]): 100% | mortality at 25 mg/kg (Plutella xylostella [14]): 100% | mortality at 100 mg/kg (Plutella xylostella [15]): 100% | mortality at 0.05 mg/kg (Culex pipiens pallens [16]): 100% | mortality at 50 mg/kg (Plutella xylostella [17]): 100% | mortality at 200 mg/kg (Aphis craccivora [18]): 100% | mortality at 5 mg/kg (Aphis craccivora [19]): 0%
